Experiments:
[1] = biological target: T1, Alpha-2A adrenergic receptor (Bos taurus, UniProt Q28838); test: Affinity to alpha-2 adrenergic receptor by the displacement of [3H]clonidine from calf cerebral cortex membranes; assay type: tissue-based
T1 sequence (Q28838 whole entry): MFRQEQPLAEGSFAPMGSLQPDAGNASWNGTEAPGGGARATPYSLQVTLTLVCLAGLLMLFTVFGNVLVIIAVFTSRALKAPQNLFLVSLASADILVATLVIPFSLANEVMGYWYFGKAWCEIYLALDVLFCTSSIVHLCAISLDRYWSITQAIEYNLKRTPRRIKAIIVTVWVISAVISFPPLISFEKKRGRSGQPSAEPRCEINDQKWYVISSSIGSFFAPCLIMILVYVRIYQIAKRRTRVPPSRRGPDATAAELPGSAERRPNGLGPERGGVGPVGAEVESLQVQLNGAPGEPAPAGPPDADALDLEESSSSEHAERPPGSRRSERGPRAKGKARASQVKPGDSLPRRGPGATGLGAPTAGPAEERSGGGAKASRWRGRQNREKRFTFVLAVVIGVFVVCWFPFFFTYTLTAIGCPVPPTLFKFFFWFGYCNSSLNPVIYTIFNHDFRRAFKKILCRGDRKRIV
How it was run: (§1)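 Membranes from calf cerebral cortex as the receptor source. Alpha1 sites labelled with [3H]prazosin and alpha2 sites with [3H]clonidine. Affinity measured as displacement of each radioligand.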

[2] = biological target: T2, Alpha-1A adrenergic receptor (Bos taurus, UniProt P18130); test: Compound was evaluated for log 1/Ki at alpha-1 adrenergic receptor; conditions: read-out: Log 1/Ki (converted); how it was run: as §1
T2 sequence (P18130 whole entry): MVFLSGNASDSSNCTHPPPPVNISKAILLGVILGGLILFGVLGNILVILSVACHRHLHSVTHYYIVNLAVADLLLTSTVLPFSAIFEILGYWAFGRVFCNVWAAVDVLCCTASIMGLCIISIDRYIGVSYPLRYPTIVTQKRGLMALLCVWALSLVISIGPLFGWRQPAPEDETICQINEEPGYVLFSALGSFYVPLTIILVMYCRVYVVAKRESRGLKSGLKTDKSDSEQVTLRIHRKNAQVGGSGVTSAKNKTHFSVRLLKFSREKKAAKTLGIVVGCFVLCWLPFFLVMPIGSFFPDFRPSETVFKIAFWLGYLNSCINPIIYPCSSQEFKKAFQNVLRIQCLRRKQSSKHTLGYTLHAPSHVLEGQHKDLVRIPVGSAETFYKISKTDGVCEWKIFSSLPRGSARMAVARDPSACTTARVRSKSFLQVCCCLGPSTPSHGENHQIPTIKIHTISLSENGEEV

[3] = biological target: T1, Alpha-2A adrenergic receptor; test: Compound was evaluated for log 1/Ki at alpha-2 adrenergic receptor; conditions: read-out: Log 1/Ki (converted); how it was run: as §1
[4] = biological target: T2, Alpha-1A adrenergic receptor; test: Affinity to alpha-1 adrenergic receptor by the displacement of [3H]-prazosin from calf cerebral cortex membranes; assay type: tissue-based; how it was run: as §1
[5] = Partition coefficient (logD) (octanol/phosphate buffer); assay type: physicochemical
How it was run: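 Shake-flask partition between octanol and pH 7.4 phosphate buffer of ionic strength 0.1 as the aqueous phase. Compound level in each phase read by UV absorption.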

[6] = Selectivity expressed as the ratio of Ki of [3H]prazosin to Ki of [3H]-clonidine

| Compound | Ki [1] | Ki [2] | Ki [3] | Ki [4] | logD [5] | Selectivity [6] |
| --- | --- | --- | --- | --- | --- | --- |
| c1cnc2c(c1)CCN1CCCCC21 (stereo not drawn) | 2000 nM | 3240 nM | 2000 nM | 3250 nM | 0.39 | 1.6 |
| c1ccc2c3c(sc2c1)C1CCCCN1CC3 (stereo not drawn) | 4.3 nM | 16.2 nM | 4.27 nM | 16.1 nM | 2.09 | 3.7 |
| c1cc2c(s1)C1CCCCN1CC2 (stereo not drawn) | 195 nM | 1100 nM | 195 nM | 1100 nM | 1.51 | 5.6 |
| c1ccc2c3c([nH]c2c1)C1CCCCN1CC3 (stereo not drawn) |  |  |  |  | 1.83 |  |
| c1[nH]nc2c1CCN1CCCCC21 (stereo not drawn) | 9600 nM | 24000 nM | 9550 nM | 24000 nM | 0.16 | 2.5 |
| c1cnc2[nH]c3c(c2c1)CCN1CCCCC31 (stereo not drawn) | 660 nM | 537 nM | 661 nM | 540 nM | 0.16 | 0.8 |
| c1ccc2c3c(oc2c1)C1CCCCN1CC3 (stereo not drawn) | 16.2 nM | 110 nM | 16.2 nM | 110 nM | 1.8 | 6.8 |
| Nc1nc2c(s1)CCN1CCCCC21 (stereo not drawn) | 350 nM | 2820 nM | 347 nM | 2800 nM | 0.39 | 8 |

— ChEMBL document CHEMBL1124062, “Structure-affinity relationships of arylquinolizines at alpha-adrenoceptors” (J Med Chem, 1988)
